High-throughput results from PubChem.
Calb biofilm kill = mixtures killing C. albicans biofilm | AID 1242 | actives 0.02% (n = 120,000) | inhibition, % at 7.6 µM | C. albicans biofilm persisters + clotrimazole, fluorescence viability; primary screen in compound mixtures of four per well;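 note: compounds exposed to preformed 24 h biofilms for 48 h; 0% = untreated biofilm control and 100% = clotrimazole plus chlorhexidine kill blank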
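Incubation: 24 h biofilm formation, then 48 h compound exposure, 37 °C | Material: C. albicans biofilms | Buffer or medium: RPMI/MOPS medium, pH 7.0 | Measured by: 2-h Alamar Blue fluorescence, 535/590 nm excitation/emission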
Pf gamet viab = kills late stage P. falciparum gametocytes; P. falciparum stage V gametocytes, ATP luminescence, 24 h; inhibition, % at 10.9 µM; actives 0.065% (n = 150,000); AID 743093;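 active = inhibition above the mean plus 3 SD of compounds within the control limits, set per campaign, cut at about 38% in these data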;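 note: 0% = DMSO wells and 100% = medium only without gametocytes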
ROMK primary = human ROMK K+ channel modulation, primary screen; Tet-inducible ROMK, thallium flux fluorescence; actives lie on both sides; B-score at 10 µM; actives 2% (n = 130,000); AID 1918;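 active = signal ratio slope over the read window, or its plate-corrected B-score, at least 3 SD from the plate mean, either direction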;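 note: B-score of the F/F0 ratio slope over 7 to 12 s after thallium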
Target sequence (P48048 whole entry, looked up): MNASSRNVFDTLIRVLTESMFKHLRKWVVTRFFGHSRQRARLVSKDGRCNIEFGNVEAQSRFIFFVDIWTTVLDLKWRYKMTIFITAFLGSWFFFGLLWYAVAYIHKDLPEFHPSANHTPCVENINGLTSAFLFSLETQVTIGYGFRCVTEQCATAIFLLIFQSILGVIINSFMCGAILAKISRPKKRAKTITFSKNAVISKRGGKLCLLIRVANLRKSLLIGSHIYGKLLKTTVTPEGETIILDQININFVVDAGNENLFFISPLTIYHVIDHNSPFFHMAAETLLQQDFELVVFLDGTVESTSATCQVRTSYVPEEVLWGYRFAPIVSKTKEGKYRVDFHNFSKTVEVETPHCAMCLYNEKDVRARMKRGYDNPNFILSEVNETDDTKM
ROMK hit retest = retested hit modulating human ROMK potassium channel. ROMK thallium flux, fluorescence ratio; stronger effect = lower value. normalized thallium flux (F/F0 slope) at 10 µM. actives 54% (n = 3,000). shares compounds with ROMK primary. AID 1917;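 active = Flux at 10 µM at least 3 SD below or above vehicle control mean in one or both replicates; inconclusive = no clear call, values can overlap the other calls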
Numbers without * were called inactive; ? = inconclusive; . = no result given. Many of the other results were omitted from the sample, so hits are more common in it than they were.

SMILES | Calb biofilm kill | Pf gamet viab | ROMK primary | others
CCN1C(=O)c2cccc3c(S(=O)(=O)Nc4ccccc4OC)ccc1c23 | . | 10 | . | ROMK hit retest=0.062*
N#CCN=C(c1ccccc1)c1ccccc1 | . | 16 | .
C/C(CC(=O)Nc1cc(Cl)ccc1C)=N\NC(N)=O | 22 | 10 | .
O=c1[nH]c(CN2CCN(c3ccc([N+](=O)[O-])cc3)CC2)nc2ccsc12 | . | -19 | -3.5* | ROMK hit retest=0.059*
Brc1cccc(CN2CCN(c3ncccn3)CC2)c1 | . | -1 | .
FC(F)(F)c1ccc(N2CCN(c3ncnc4c3nnn4Cc3ccccc3Cl)CC2)cc1 | 16 | . | -0.045
COc1ccccc1NC(=O)CC(NC1CCCCC1)C(=O)O (stereo not drawn) | 5 | -10 | 0.052
CC(=O)Nc1cccc(C(=O)/C=C/c2ccc(/C=C/C(=O)c3cccc(NC(C)=O)c3)cc2)c1 | 20 | -5 | .
O=C(Cn1ncc(Cl)c(Cl)c1=O)N1CCc2ccccc21 | 9 | -3 | -3.3* | ROMK hit retest=?
Cc1ccc(N2C(=O)C3ON(c4ccccc4)C(CC(C)C)C3C2=O)cc1 (stereo not drawn) | 19 | 3 | .
COc1ccccc1-c1nn2c(-c3ccco3)nnc2s1 | . | . | -1.3 | ROMK hit retest=0.057*
COc1ccc(C2CC(=O)Oc3c(C(CCN4CCCCC4)c4ccc(N(C)C)cc4)c(OC)cc(OC)c32)cc1 (stereo not drawn) | 7 | 0 | .
COc1ccc(C(=O)Nc2cccc3c2CCCC3)cc1OC | . | -4 | .
CC(=O)Oc1cc2c3c(c1)/C(=C1/SC(=S)NC1=O)C(=O)N3C(C)(C)C=C2C | 9 | 0 | .
CC1(C)Cc2c(C#N)c(SCCOc3ccccc3)nc(N3CCOCC3)c2CO1 | . | . | . | ROMK hit retest=?
CC(C)Cn1cc(C(=O)NCCCN2CCC(C)CC2)c2c3ccccc3n(C)c2c1=O | . | -14 | .
COCCn1nnnc1C(c1cccc(C(F)(F)F)c1)N1CCOCC1 (stereo not drawn) | 3 | . | .
CCOC(=O)c1[nH]c2ccc(OC)cc2c1C | . | 17 | -0.27
O=C(O)/C(=C\c1ccccc1OC(F)F)Sc1nnc(-c2ccc(F)cc2)o1 | 14 | 12 | -3* | ROMK hit retest=0.056*
O=C(CCCCN1CCCCC1)c1ccc2c(c1)Cc1ccccc1-2 | 11 | 9 | -4.5* | ROMK hit retest=0.064*
COc1ccc(OCc2nc(C#N)c(NCCCn3ccnc3)o2)cc1 | 18 | -4 | -0.12
Cn1c(=O)c(C(=O)NCCc2ccc(Cl)cc2)c(O)c2ccccc21 | . | 3 | .
N#C/C(=C\c1ccncc1)c1nc2ccccc2o1 | 24 | 17 | -2.5
O=C(O)c1ccc(N2CCOCC2)c(N2C(=O)C3C4C=CC(C4)C3C2=O)c1 (stereo not drawn) | 17 | 4 | -0.025 | ROMK hit retest=0.075
Cc1ccc(CSc2nnc(-c3ccc(NS(=O)(=O)c4ccccc4)cc3)o2)cc1 | 14 | . | 0.24
SMILES | Calb biofilm kill | Pf gamet viab | ROMK primary | others
CCOC(=O)c1sc(NC(=O)CSc2nc(-c3ccco3)cc(C(F)(F)F)n2)c(C(=O)OCC)c1C | . | -12 | .
Cc1ccc(CN2C(=O)CNC2=S)cc1 | 22 | 3 | -0.68
Cc1cc(C2(c3ccc(O)c(C)c3)OC(=O)c3ccccc32)ccc1O | 13 | -6 | -1.2 | ROMK hit retest=0.073
N#Cc1cccc(NC(=O)CSc2ccc3c4c(cccc24)C(=O)c2ccccc2-3)c1 | . | . | -4.2*
Cc1cc(N2CCN(c3ccc(C(F)(F)F)cc3[N+](=O)[O-])CC2)c2ccccc2n1 | . | -26 | .
Cc1nnc(SCc2ccc(F)cc2)n1NC/C=C/c1ccccc1 | 8 | . | .
Cc1ccc(NC(C#N)c2ccccc2OCc2ccccc2)cc1 (stereo not drawn) | . | -24 | . | ROMK hit retest=0.095
CC(=O)Nc1ccc(S(=O)(=O)NCCCN2CCN(Cc3ccccc3)CC2)cc1Cl | 10 | -15 | -13* | ROMK hit retest=0.073
COc1ccc(-c2c(-c3ccccc3)n(C)c3ccccc23)cc1 | . | 3 | .
O=[N+]([O-])c1ccc2nc(CCCc3nc4ccc([N+](=O)[O-])cc4[nH]3)[nH]c2c1 | 0 | -10 | -6.9* | ROMK hit retest=0.027*
Cc1ccc(NC(=O)C(Nc2ccccc2)c2ccccc2)cc1 (stereo not drawn) | 14 | -12 | . | ROMK hit retest=0.083
OCC1(Cc2ccccc2)CCN(Cc2cnc(-c3cccc4ccccc34)nc2)CC1 | 23 | . | -2.1
O=C(Nc1ncc([N+](=O)[O-])s1)c1cccc([N+](=O)[O-])c1 | 17 | . | .
O=C1/C(=C/c2cccnc2)CC/C1=C\c1cccnc1 | 10 | 13 | -0.04
COc1cc2sc(-c3ccc(S(C)(=O)=O)cc3)c(-c3ccc4c(c3)OCO4)c2cc1OC | . | 7 | .
CC(C)CC(=O)OC1C(N2CCOCC2)c2c(ccc(/C=C/C(=O)N3CCOCC3)c2O)OC1(C)C (stereo not drawn) | 14 | -8 | 0.9
COc1cccc(-n2cc(CN(C)Cc3nc(Cc4cccc(F)c4)no3)cn2)c1 | 29 | . | -0.83
O=C(Cc1n[nH]c(=O)c2ccccc12)OCC(=O)c1ccc2c(c1)OCCO2 | . | . | 3.6* | ROMK hit retest=0.083
COc1ccc(NC(=O)c2cc3cccc(OC)c3oc2=Nc2ccc(C(=O)O)cc2)cc1OC | 5 | 20 | -4.4* | ROMK hit retest=0.054*
O=[N+]([O-])c1c(Nc2ccccn2)cc(Cl)c2nonc12 | 10 | -9 | -8.6* | ROMK hit retest=0.043*
COc1cccc(CNC(=O)CCC2CCCN(C/C=C/c3ccccc3OC)C2)c1 (stereo not drawn) | 15 | . | -5.5* | ROMK hit retest=0.065*
O=C(O)c1ccccc1C1=Nc2ccc(O)cc2Oc2cc(O)ccc21 | . | 22 | . | ROMK hit retest=0.054*
CCSc1nc2sc3c(c2c2nnc(SCC(=O)NCc4ccco4)n12)CCCC3 | . | . | 0.83 | ROMK hit retest=0.082
CC(=O)Nc1cccc(C(=O)/C=C/c2ccc(N(C)C)cc2)c1 | 24 | 8 | -3.7* | ROMK hit retest=0.048*
c1ccc(CC2CCN(c3nnnn3-c3ccccc3)CC2)cc1 | . | -11 | -0.38
SMILES | Calb biofilm kill | Pf gamet viab | ROMK primary | others
O=c1c2ccccc2nnn1CSc1nnc(C2COc3ccccc3O2)n1-c1ccccc1 (stereo not drawn) | . | . | -2.9* | ROMK hit retest=0.042*
NS(=O)(=O)c1ccc(N/C=C\C(=O)c2ccc3ccccc3c2)cc1 | 17 | . | .
CCC(C)NC(=S)NNC(=O)c1ccc(C(C)(C)C)cc1 (stereo not drawn) | 16 | . | . | ROMK hit retest=?
CN=C1c2c(-c3ccccc3)c3cc(OC)ccc3n2CCN1C | . | 3 | -3.7* | ROMK hit retest=0.067*
COc1ccc(Cc2nn3c(-c4cc(OC)c(OC)c(OC)c4)nnc3s2)cc1 | . | 2 | -2.6* | ROMK hit retest=?
CCOC(=O)C1CCCN(Cc2nc(C3CC3)no2)C1 (stereo not drawn) | 11 | -9 | .
CC(C)(NC(=O)N1CCOCC1)c1cccc(C(C)(C)NC(=O)N2CCOCC2)c1 | . | 3 | 0.39
N#C/C(=C\c1ccccc1)c1nc2ncccc2[nH]1 | . | 21 | -2.5* | ROMK hit retest=0.053*
CCOc1ccc(C2CC(=O)NC3=C2C(=O)CCC3)cc1 (stereo not drawn) | . | 18 | 1.1
Cc1cc(C)cc(OCC(=O)O/N=C(\N)c2ccccc2Cl)c1 | 22 | -8 | 0.78
COc1cccc(/C(O)=C/c2nc3ccc(C(=O)NCCc4cccc(C)c4)cc3[nH]c2=O)c1 | 6 | -8 | . | ROMK hit retest=0.062*
O=C(CO/N=C/c1ccc(OC(F)F)cc1)NC1CCCC1 | 15 | -6 | -0.99
S=C(NCC1CCCO1)N1CCN(Cc2ccccc2)CC1 (stereo not drawn) | 23 | -20 | -0.59
COc1ccc(NC2=CC(=O)CC(c3ccccc3)C2)cc1 (stereo not drawn) | 20 | -10 | .
CCN(Cc1cc(=O)n2ccsc2n1)Cc1nc2ccccc2c(=O)[nH]1 | 14 | . | 1.4
O=C(N/N=C\c1cccc(Cl)c1)c1n[nH]c2c1CCCC2 | 4 | 3 | 0.9
